# Compound activity deposited in PubChem BioAssay by several laboratories.
# Most compounds without a hit are left out; they make up all but 4.7% or so of the library.
# KCC2 mod: modulates chloride dependent transport by human KCC2; Q9H2X9; KCC2 cells, thallium flux FluoZin-2 fluorescence; B-score of Tl+ flux slope (higher = more flux/activation; lower = inhibition) at 10 µM; 190,000 compounds, 2.2% hits; AID 1456;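 active = thallium flux slope and its plate-corrected score both differing from the plate sample mean at a set confidence after two filtering rounds, in either direction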;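 also: slope of fluorescence scaled to starting intensity during 10 to 20 s after thallium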
# MrgX1 allo act: human MrgX1 positive allosteric modulation, primary screen; Q96LB2; B-score at 10 µM; 310,000 compounds, 0.63% hits; MrgX1-HEK293, Fluo-4 calcium flux, FDSS; hits give high values;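 active = plate-corrected calcium response at least 3 library SD above typical, normal starting fluorescence, not activating the receptor alone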;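 also: compound read alongside a low EC10 to EC30 dose of BAM8-22 agonist; peak minus trough fluorescence over baseline measured at the second addition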
# RGS4 inh: human RGS4 inhibition; HEK293 M3R/RGS4 inducible, Fluo-4 calcium flux; hits give high values; triggered by carbachol at its EC20; B-score at 10 µM; 310,000 compounds, 0.45% hits; AID 463165;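 active = B-score, a plate-corrected calcium signal, over three deviations above library mean, with baseline fluorescence within five deviations of library mean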;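 also: RGS4 expression induced by doxycycline in cells with stable M3 receptor; B-score is computed from the integrated fluorescence ratio over baseline after carbachol; higher B-score means a larger calcium signal and so more RGS4 inhibition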
# RGS4 act: potentiators or activators of RGS4; HEK293 M3R/inducible RGS4, carbachol calcium flux Fluo4; hits give low values; B-score at 10 µM; 310,000 compounds, 0.92% hits; AID 463111;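 active = B-score of the integrated calcium signal more than 4 SD below the library mean, with starting fluorescence not abnormally high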;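 also: negative B-score means reduced calcium response which marks RGS4 activation or potentiation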
#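 Material: Inducible-RGS4 HEK293 cells carrying M3 receptor; also added: carbachol at ECmax as muscarinic agonist stimulus; incubation: compound preincubation 20 min at room temperature before agonist; signal: Fluo4-AM (2 µM) calcium-flux fluorescence, kinetic read; measure: integrated calcium ratio converted to B score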
# MrgX1 ag: activates human MrgX1 receptor signaling; 310,000 compounds, 0.44% hits; MrgX1-HEK293 cells, Fluo-4 calcium fluorescence, agonist mode; hits give high values; B-score at 10 µM; Q96LB2;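 active = calcium response B-score plate-corrected fluorescence ratio at least 3 library SD, with starting fluorescence B-score inside 5 SD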
#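 Material: HEK293 cells stably expressing human MrgX1 receptor | Quantity: 15,000 cells per well | Times: Cells plated overnight, dye loaded 0.5 h 37 °C, 0.5 h room temperature | Measured by: Kinetic Fluo-4 NW fluorescence of intracellular calcium | Control set: Positive and negative controls per plate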
# MrgX1 antagonist: human MrgX1 receptor antagonism, primary screen. Q96LB2. MRGX1-HEK293 calcium flux, Fluo-4, BAM8-22 antagonism; hits give low values. B-score at 10 µM. 310,000 compounds, 1.3% hits;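 active = calcium-response B-score plate-corrected more than 3 library SD below zero, starting fluorescence within 5 deviations, no agonist response on first addition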;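 also: peak minus trough fluorescence over baseline after final BAM8-22 challenge near maximal dose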
# MrgX1 ag confirm: human MrgX1 agonism, re-confirmation screen | shares compounds with MrgX1 ag | MrgX1-HEK293, Fluo-4 calcium fluorescence, FDSS | activation, % at 10 µM | 600 compounds, 78% hits | AID 602412;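 active = calcium signal rise, corrected for plate position, at least 3 library SD high, with starting brightness within 5 such deviations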
# MrgX1 PAM conf: reconfirmed allosteric activator of human MrgX1 receptor; activation (ratio percentage), % at 10 µM; shares compounds with MrgX1 allo act; 1,200 compounds, 13% hits; MrgX1-HEK293, Fluo-4 calcium fluorescence, FDSS;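 active = ratio at least 3 SD above the weak peptide control, stable starting fluorescence, no direct agonism earlier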;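 also: compound followed by low BAM8-22 agonist challenge near EC20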
# HEK293 Ca flux: activity in parental HEK293 cells lacking MrgX1; 4,000 compounds, 2% hits; Fluo-4 calcium fluorescence, FDSS; fluorescence ratio F(max-min)/F0 at 10 µM; shares compounds with MrgX1 antagonist;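 active = duplicate-averaged calcium fluorescence ratio at least three times the standard deviation of buffer wells, a nonspecific response in parental cells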
# HEK293 Ca counter: MrgX1 allosteric activator counter-screen hit in parental HEK293 cells; shares compounds with MrgX1 antagonist; parental HEK293 calcium flux, Fluo-4 fluorescence ratio; hits give high values; fluorescence ratio F(max-min)/F0 at 10 µM; 4,000 compounds, 0.4% hits; AID 624114;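 active = calcium fluorescence ratio, averaged over duplicates, at least 3 SD of the buffer-well ratio, meaning a nonspecific response in receptor-free cells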;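 also: untransfected parental HEK293 lacking MrgX1 used as counterscreen for MrgX1 allosteric activators; fluorescence change taken during the second addition on a kinetic imager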
# HEK293 Ca cntr2: MrgX1 activator counter-screen hit in parental HEK293 cells. Fluo-4 calcium fluorescence (FDSS); hits give high values. fluorescence ratio F(max-min)/F0 at 10 µM. 4,000 compounds, 8.7% hits. shares compounds with MrgX1 antagonist;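 active = calcium fluorescence ratio at least three times the spread of buffer wells, meaning a non-specific response in parental cells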
# Numbers without * were called inactive; i = inactive; . = not tested or not shown.
SMILES,KCC2 mod,MrgX1 allo act,RGS4 inh,RGS4 act,MrgX1 ag,MrgX1 antagonist,MrgX1 ag confirm,MrgX1 PAM conf,HEK293 Ca flux,HEK293 Ca counter,HEK293 Ca cntr2
CC12CCC(=O)N1C(C(=O)OCc1c(Cl)cccc1Cl)CS2 (centres undefined),.,6.5*,i,i,i,i,.,i,i,i,i
O=S(=O)(Nc1ccc2c(c1)OCO2)c1cccs1,0.087,i,i,i,i,i,.,.,.,.,.
Cc1cccc(C(=O)NC(=S)NNC(=O)c2cccs2)c1,34*,i,i,i,173*,i,647%*,.,i,i,140*
O=C(NCc1ccc(F)cc1)C1CCCN(S(=O)(=O)c2ccc(-n3cnnn3)cc2)C1 (centres undefined),.,8*,i,i,i,i,.,i,i,i,i
O=C(NC12CC3CC(CC(C3)C1)C2)c1ccc(-c2ccccc2Cl)o1,0.25,6.7*,i,i,i,i,.,i,i,i,i
COc1ccc(CC(=O)OCC(=O)Nc2ccc3c(c2)OCO3)cc1,0.84,10*,i,i,i,i,.,i,i,i,i
COc1ccc(CN(C)C(=O)c2oc3ccccc3c2CSC)cc1F,.,8*,i,i,i,i,.,i,i,i,i
COc1ccc(/C=C/C(=O)NC(=S)NNC(=O)Cc2cccs2)cc1OC,-1.3,i,i,i,i,i,.,.,.,.,.
CCCOc1ccc(C(=O)NNC(=S)NC(=O)c2ccccc2)cc1,.,i,i,-8.4*,91*,i,663%*,.,i,i,128*
Cc1ccnc(NC(=O)c2ccc(S(=O)(=O)N3CCCCCC3)cc2)c1,.,i,i,i,i,i,.,.,.,.,.
COc1ccc2c(c1OC)C(=O)N(c1cccc(NC(C)=O)c1)C2,.,i,i,i,27*,i,119%*,.,i,i,i
CC(C)C(=O)c1ccc(O)c(O)c1,0.37,i,i,i,i,i,.,.,.,.,.
CCOC(=O)N1CCC(=NNc2ccnc3cc(Cl)ccc23)CC1,1.3,i,i,i,i,i,.,.,.,.,.
Cc1nn(C)c(C)c1CN(Cc1nc(-c2ccc(F)cc2F)oc1C)C1CC1,0.13,i,i,i,56*,i,254%*,.,i,i,49*
N#CCCn1cc(/C=C/C(=O)O)c(-c2ccc(F)cc2)n1,-0.77,i,i,i,i,i,.,.,.,.,.
Cc1cccc(C)c1NC(=O)C(=O)NCCc1c[nH]c2ccccc12,-0.27,i,i,i,41*,i,i,.,i,49*,i
Oc1ccc(N=Nc2ccc3c(c2)OCCO3)c(O)c1,-1.5,i,i,i,i,i,.,.,.,.,.
CCc1nc2ccc(C(=O)N(C)CC(=O)Nc3ccc(Cl)c(C(F)(F)F)c3)cc2nc1CC,.,14*,i,i,i,i,.,i,i,i,i
Cc1ccc(-c2n[nH]c(=O)c3ccccc23)cc1S(=O)(=O)NCC1CCCO1 (centres undefined),.,i,i,i,40*,i,174%*,.,i,i,i
CNC(=O)c1c(NC(=O)CCS(=O)(=O)c2ccc(C)cc2)sc(C)c1C,.,i,i,i,i,i,.,.,.,.,.
Nc1ncccc1OCc1ccc(Cl)c(Cl)c1,-0.18,i,i,i,41*,i,172%*,.,i,i,i
